The text below walks through data of article PMC9934531 (bioRxiv, 2023).

In one assay the test system is cardiac trabeculae. Briefly: Calcium sensitivity of force generation in isolated cardiac trabeculae. The format is cell-based, rat. As to conditions: 20 μM compound. The method in brief:
(§1)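 Four male Sprague Dawley rats (7–9 months); cardiac trabeculae (n=10) and soleus fibers (n=10), soleus fibers typed slow by SDS-PAGE. Force measured in activating solutions of graded pCa, first without then with 20 μM test compound. pCa50 taken from force–pCa curve fits, and the with/without difference was analysed per preparation by paired Student's t-test. Maximal force was the mean of pCa 4.0 activations (every third; n=6), without then with compound.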

Assay [1] relates to slow skeletal muscle (soleus) fibers. Briefly: Calcium sensitivity of force generation in slow skeletal muscle. It is filed as cell-based, rat. As to conditions: 20 μM compound. In a few lines: as §1
Assay [2] concerns the target hydrophobic patch of cNTnC in the presence of cTnIsp. The note with it: cited from earlier work.

Like-named read-outs stand apart in the source and are kept apart here.

Consider `O=C(CSc1nc(-c2ccccc2)c(-c2ccccc2)[nH]1)Nc1nccs1` [Compound 7930079, 2-[(4,5-diphenyl-1H-imidazol-2-yl)thio]-N-1,3-thiazol-2-ylacetamide], for which the “decrease in average maximal force” value in the assay with cardiac trabeculae (pCa 4.0, cardiac trabeculae, P=0.001) is listed as 8%. Further, the “shift of force/pCa curve to higher sensitivity (ΔpCa50)” value in the assay with cardiac trabeculae (rat cardiac trabeculae, n=10, P<.01) is on record as 0.05 ± 0.04 pCa unit; in assay [1] (rat slow fibers, n=10, P<.01), 0.20 ± 0.03 pCa unit. In addition, the “effect on average maximal force generation” value in assay [1] (pCa 4.0, slow fibers, P=0.39) is on record as “no effect”. The Kd in assay [2] (read-out: apparent experimental binding affinity) is 1.45 ± 0.09 µM.

Regarding `CN1CCN(CCCN2c3ccccc3Sc3ccc(C(F)(F)F)cc32)CC1` [TFP, trifluoperazine], the Kd in assay [2] is 110 ± 20 µM.

As to `CC(C)COCC(CN(Cc1ccccc1)c1ccccc1)N1CCCC1` (centres unmarked) [bepridil], in assay [2], the Kd was 380 ± 60 µM.

`C[C@@H]1CC(=O)NN=C1c1ccc(NN=C(C#N)C#N)cc1` [levosimendan]: the Kd in assay [2] is about 700 µM.
